Sampled rows, rich in hits. Any-hit rate of the full collection: about 4.8%.
PAFAH1B3 inh – PAFAH1B3 (human) inhibition; Q15102; recombinant PAFAH1B3, FP-rhodamine probe, fluorescence polarization; inhibition, % at 3.39 µM; hit rate 0.28% among 340,000; AID 492972;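 active = inhibition above the screen-wide average of all tested compounds plus 3 SD, cut at about 25% in these data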;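 also: 0% = enzyme with DMSO only and 100% = wells lacking PAFAH1B3 protein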
Target sequence (Q15102 whole entry, looked up): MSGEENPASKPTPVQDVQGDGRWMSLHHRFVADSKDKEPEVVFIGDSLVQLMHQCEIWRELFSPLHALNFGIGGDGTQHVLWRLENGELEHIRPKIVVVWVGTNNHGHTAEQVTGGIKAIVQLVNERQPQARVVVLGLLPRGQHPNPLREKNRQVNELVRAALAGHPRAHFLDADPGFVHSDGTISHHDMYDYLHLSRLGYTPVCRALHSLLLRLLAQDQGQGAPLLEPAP
UCH37 inh – inhibitors of human deubiquitinating enzyme UCH37 | purified proteasome/UCH37, Ub-AMC cleavage fluorescence | inhibition, % (no concentration beside the values) | hit rate 0.33% among 330,000;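 active = mean inhibition over replicate wells above about 20%, limit read from the data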;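 also: 0% = compound-free wells with enzyme and 100% = wells lacking proteasome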
Target sequence (Q9Y5K5 whole entry, looked up): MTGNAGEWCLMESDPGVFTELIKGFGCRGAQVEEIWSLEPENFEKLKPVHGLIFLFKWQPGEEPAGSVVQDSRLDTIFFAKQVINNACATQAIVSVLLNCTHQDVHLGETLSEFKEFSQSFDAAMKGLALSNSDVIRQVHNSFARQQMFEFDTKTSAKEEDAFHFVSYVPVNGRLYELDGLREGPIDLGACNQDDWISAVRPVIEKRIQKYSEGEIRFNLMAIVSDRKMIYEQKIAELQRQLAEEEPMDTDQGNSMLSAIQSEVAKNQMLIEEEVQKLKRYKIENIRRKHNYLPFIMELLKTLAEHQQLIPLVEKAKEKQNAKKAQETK
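Material: human UCH37 enzyme supplied as purified proteasome complex / Amount: 0.15 nM proteasome as dispensed / Buffer or medium: pH 7.4 Tris-HCl (50 mM) with ovalbumin, ATP-MgCl2, DTT / Times: preincubation 30 min, reaction 25 min, room temperature / Technique: AMC fluorescence from Ub-AMC cleavage, excitation 355 nm, emission 460 nm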
PAFAH1B2 FP inh – inhibitors of human PAFAH1B2 | inhibition, % at 3.39 µM | recombinant PAFAH1B2, FP-rhodamine activity probe, fluorescence polarization | hit rate 1.2% among 340,000;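 active = inhibition above the mean of all tested compounds plus 3 SD, cut at about 24% in these data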;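 also: 0% = enzyme with DMSO and 100% = wells lacking PAFAH1B2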
GRIN3A LBD mod – modulators (binders) of human NR3A ligand-binding domain; NR3A LBD differential scanning fluorimetry, Tm shift; 0% = protein alone, 100% = glycine-bound protein; Tm shift relative to glycine control, % at 25 µM; hit rate 2.5% among 340,000; AID 1259313;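 active = melting temperature shift of at least 10% of the positive control shift, at one fixed dose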
PAFAH2 FP inh – PAFAH2 (human) inhibition; Q99487; recombinant PAFAH2, FP-rhodamine activity probe, fluorescence polarization; inhibition, % at 3.39 µM; hit rate 0.99% among 340,000; AID 492956;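 active = inhibition above the mean over all tested compounds plus 3 SD, cut at about 30% in these data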;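 also: inhibitors block probe labeling of enzyme so polarization drops; 0% = enzyme with DMSO and 100% = wells lacking PAFAH2 protein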
pPAFAH FP inh – pPAFAH (human) enzyme inhibition | recombinant pPAFAH, FP-rhodamine probe fluorescence polarization | inhibition, % at 3.39 µM | Q13093 | AID 463082 | hit rate 1.5% among 330,000;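 active = inhibition above the mean inhibition across the screen plus 3 SD, cut at about 25% in these data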;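 also: inhibitors block binding of the rhodamine activity-based probe so polarization drops; 0% = enzyme with DMSO and 100% = wells lacking pPAFAH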
Active calls of the source: *.

What do the screens show for `CCOC(=O)C1CCN(C(=O)COC(=O)CSc2ccc([N+](=O)[O-])cc2)CC1`?
PAFAH1B3 inh: 5; UCH37 inh: 5; PAFAH1B2 FP inh: 9; GRIN3A LBD mod: 6; PAFAH2 FP inh: 0; pPAFAH FP inh: 31*

How did CC1=Nc2ccc(C)cc2/C1=C/c1c(N)n2c(S(=O)(=O)C(C)C)nsc2nc1=O do in these assays?
PAFAH1B3 inh: 6; UCH37 inh: 3; PAFAH1B2 FP inh: 3; GRIN3A LBD mod: 18*; PAFAH2 FP inh: -2

How did O=C(CNC(c1ccccc1)c1ccccc1)Nc1ccccc1Br do in these assays?
PAFAH1B3 inh: -3; UCH37 inh: 2; PAFAH1B2 FP inh: 4; GRIN3A LBD mod: 8; PAFAH2 FP inh: 6; pPAFAH FP inh: 32*

How did CC1=C(C(=O)Nc2ccccc2)C2(CCCCC2)C(C#N)=C(SCC(N)=O)N1 do in these assays?
PAFAH1B3 inh: 10; UCH37 inh: 4; PAFAH1B2 FP inh: 5; GRIN3A LBD mod: 0; PAFAH2 FP inh: 9; pPAFAH FP inh: -3

Results for O=S(=O)(NCc1ccc(Cl)cc1)c1ccc(Cl)nc1 ?
PAFAH1B3 inh: 5; UCH37 inh: 0; PAFAH1B2 FP inh: 34*; GRIN3A LBD mod: 1; PAFAH2 FP inh: -5; pPAFAH FP inh: 5

What do the screens show for `COc1ccc(C)cc1NC(=O)c1ccccc1NS(=O)(=O)c1ccc(Cl)s1`?
PAFAH1B3 inh: -2; UCH37 inh: 5; PAFAH1B2 FP inh: 10; GRIN3A LBD mod: 17*; PAFAH2 FP inh: 12; pPAFAH FP inh: 19

What do the screens show for `CC(/C=N/NC(=O)c1ccc(Br)cc1)=C\c1ccccc1`?
PAFAH1B3 inh: -1; PAFAH1B2 FP inh: 0; GRIN3A LBD mod: 23*; PAFAH2 FP inh: -3; pPAFAH FP inh: 8

Results for O=S(=O)(c1ccc(Cl)cc1)N1CCN(C(=S)Nc2ccccc2F)CC1 ?
PAFAH1B3 inh: -5; UCH37 inh: 1; PAFAH1B2 FP inh: 25*; GRIN3A LBD mod: -1; PAFAH2 FP inh: -3; pPAFAH FP inh: -3

Results for O=C(c1cc(-c2ccc(O)cc2)on1)N1CCN(c2ccccc2)CC1 ?
PAFAH1B3 inh: -5; UCH37 inh: 0; PAFAH1B2 FP inh: 5; GRIN3A LBD mod: 12*; PAFAH2 FP inh: 6; pPAFAH FP inh: 3

What do the screens show for `CCOC(=O)c1sc(N(Cc2ccccc2)C(=O)CCl)nc1C`?
PAFAH1B3 inh: -6; UCH37 inh: 5; PAFAH1B2 FP inh: 2; GRIN3A LBD mod: 0; PAFAH2 FP inh: -5; pPAFAH FP inh: -3

Results for Cc1ccccc1CN1C(=O)/C(=C\c2ccc(C(=O)NCCN3CCOCC3)cc2)Sc2ccccc21 ?
PAFAH1B3 inh: -3; UCH37 inh: -28; PAFAH1B2 FP inh: 2; GRIN3A LBD mod: -7; PAFAH2 FP inh: 9; pPAFAH FP inh: 21

How did C/C(C=NNC(=O)c1nnn(-c2nonc2N)c1C(C)C)=C\c1ccco1 do in these assays?
UCH37 inh: -17

Results for COc1ccccc1NCC(O)Cn1c2ccccc2c2ccccc21 (centres undefined) ?
PAFAH1B3 inh: 7; UCH37 inh: -5; PAFAH1B2 FP inh: 2; GRIN3A LBD mod: 11*; PAFAH2 FP inh: 3; pPAFAH FP inh: 20

How did COc1cc(C=NNC(=O)Cn2cnc3c2c(=O)n(C)c(=O)n3C)cc(OC)c1OC do in these assays?
UCH37 inh: 0

Results for O=C(NN=Cc1ccco1)/C(=C/c1cccc([N+](=O)[O-])c1)NC(=O)c1ccccc1 ?
UCH37 inh: 11

Results for COc1ccc(OC)c(C=Nn2c(COc3ccccc3)n[nH]c2=S)c1 ?
UCH37 inh: -25

How did Cc1ccc(NC(=O)Nc2nnc(Cc3ccc([N+](=O)[O-])cc3)s2)cc1C do in these assays?
PAFAH1B3 inh: 2; UCH37 inh: 2; PAFAH1B2 FP inh: -3; GRIN3A LBD mod: 25*; PAFAH2 FP inh: 0; pPAFAH FP inh: 5

Results for NC(N)=NS(=O)(=O)c1ccc(N/C=C\C(=O)c2ccncc2)cc1 ?
PAFAH1B3 inh: 2; UCH37 inh: 8; PAFAH1B2 FP inh: 3; GRIN3A LBD mod: 244*; PAFAH2 FP inh: -6; pPAFAH FP inh: -4

Results for Nc1nc(O)c(N=Nc2ccc(S(N)(=O)=O)cc2)c(=O)[nH]1 ?
UCH37 inh: 6; GRIN3A LBD mod: 1

How did CC1CCN(C(=O)c2cccc(S(=O)(=O)N3CCN(c4ccccc4)CC3)c2)CC1 do in these assays?
PAFAH1B3 inh: 2; UCH37 inh: 2; PAFAH1B2 FP inh: -1; GRIN3A LBD mod: -3; PAFAH2 FP inh: 1; pPAFAH FP inh: 6

How did O=C1CCN(S(=O)(=O)c2ccc(Cl)cc2)CC1 do in these assays?
PAFAH1B3 inh: 7; UCH37 inh: 5; PAFAH1B2 FP inh: 25*; GRIN3A LBD mod: -1; PAFAH2 FP inh: 6; pPAFAH FP inh: -1

How did CC(=NOC(=O)c1cccc(C(F)(F)F)c1)c1sc(-c2ccccc2)nc1C do in these assays?
UCH37 inh: -121

What do the screens show for `O=C(CN1C(=O)/C(=C/c2ccccc2)SC1=S)NNC(=O)c1ccccc1O`?
PAFAH1B3 inh: 12; UCH37 inh: 5; PAFAH1B2 FP inh: 0; GRIN3A LBD mod: 10*; PAFAH2 FP inh: 22; pPAFAH FP inh: 10

What do the screens show for `Oc1ccc(/C=N/Nc2ncnc3c2ncn3Cc2ccccc2)cc1O`?
PAFAH1B3 inh: -1; PAFAH1B2 FP inh: 3; GRIN3A LBD mod: 5; PAFAH2 FP inh: 15; pPAFAH FP inh: 30*

What do the screens show for `O=[N+]([O-])c1ccc(-c2nc(Nc3cccc(O)c3)c3ccccc3n2)cc1`?
PAFAH1B3 inh: 16; UCH37 inh: 1; PAFAH1B2 FP inh: 8; GRIN3A LBD mod: 30*; PAFAH2 FP inh: -9; pPAFAH FP inh: 7

Results for Cn1c(=NN=Cc2ccc(Cl)c([N+](=O)[O-])c2)sc2ccccc21 ?
UCH37 inh: 8

What do the screens show for `Oc1c(Br)cc(Br)cc1/C=N/Nc1ccc(Cl)nn1`?
PAFAH1B3 inh: 7; PAFAH1B2 FP inh: 9; GRIN3A LBD mod: -3; PAFAH2 FP inh: 29; pPAFAH FP inh: 4

How did CC=NNC(=O)COc1cc(C)ccc1C do in these assays?
UCH37 inh: 2

What do the screens show for `NC(=NOC(=O)c1ccncc1)c1cccc([N+](=O)[O-])c1`?
UCH37 inh: 2

What do the screens show for `N=c1c(S(=O)(=O)c2ccc(Br)cc2)cc2c(=O)n3ccccc3nc2n1Cc1ccco1`?
PAFAH1B3 inh: 6; UCH37 inh: -83; PAFAH1B2 FP inh: 4; GRIN3A LBD mod: -1; PAFAH2 FP inh: 6; pPAFAH FP inh: 27*

Results for Cc1ccc2nc(NC(=O)c3ccc(OCC4CCCO4)cc3)sc2c1 (centres undefined) ?
PAFAH1B3 inh: 1; UCH37 inh: -3; PAFAH1B2 FP inh: -5; GRIN3A LBD mod: 6; PAFAH2 FP inh: -8; pPAFAH FP inh: 27*
